Measurements taken from ChEMBL document CHEMBL3112444, “Synthesis and anticancer activity of focused compound libraries from the natural product lead, oroidin” (2014).

Legend:
[1] = Cytotoxicity against human U87 cells assessed as growth inhibition after 72 hrs by MTT assay; format: functional, U-87MG ATCC; conditions: U-87 MG
Summary of the method: (§1)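 Cells in logarithmic growth kept in DMEM with 10% FBS, 10 mM sodium bicarbonate, penicillin 100 IU/mL, glutamine 4 mM, at 37 °C under 5% CO2. Plated in duplicate at 2500–4000 cells/well. Compound (30 mM DMSO stock) added 24 h after plating. MTT read at 540 nm after 72 h exposure.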

[2] = Cytotoxicity against mouse SMA cells assessed as growth inhibition after 72 hrs by MTT assay; format: functional; summary of the method: as §1
[3] = Cytotoxicity against human SJ-G2 cells assessed as growth inhibition after 72 hrs by MTT assay; format: functional; conditions: SJ-G2, 72 h; summary of the method: as §1
[4] = Cytotoxicity against human MIA cells assessed as growth inhibition after 72 hrs by MTT assay; format: functional; summary of the method: as §1
[5] = Cytotoxicity against human BE(2)-C cells assessed as growth inhibition after 72 hrs by MTT assay; format: functional; summary of the method: as §1
DU-145 [6] = assay: Cytotoxicity against human DU145 cells assessed as growth inhibition after 72 hrs by MTT assay; format: functional; conditions: DU-145, 72 h; summary of the method: as §1
[7] = Cytotoxicity against human H460 cells assessed as growth inhibition after 72 hrs by MTT assay; format: functional; conditions: NCI-H460, 72 h; summary of the method: as §1
A-431 [8] = assay: Cytotoxicity against human A431 cells assessed as growth inhibition after 72 hrs by MTT assay; format: functional; conditions: A-431, 72 h; summary of the method: as §1
A2780 [9] = assay: Cytotoxicity against human A2780 cells assessed as growth inhibition after 72 hrs by MTT assay; format: functional; conditions: A2780, 72 h; summary of the method: as §1
MCF7 [10] = assay: Cytotoxicity against human MCF7 cells assessed as growth inhibition after 72 hrs by MTT assay; format: functional; conditions: MCF7, 72 h; summary of the method: as §1
SW480 [11] = assay: Cytotoxicity against human SW480 cells assessed as growth inhibition after 72 hrs by MTT assay; format: functional; conditions: SW480, 72 h; summary of the method: as §1
HT-29 [12] = assay: Cytotoxicity against human HT-29 cells assessed as growth inhibition after 72 hrs by MTT assay; format: functional; conditions: HT-29, 72 h; summary of the method: as §1
[13] = Cytotoxicity against human U87 cells assessed as growth inhibition at 25 uM after 72 hrs by MTT assay relative to control; format: functional, U-87MG ATCC; conditions: U-87 MG, read-out: GI; summary of the method: as §1
[14] = Cytotoxicity against mouse SMA cells assessed as growth inhibition at 25 uM after 72 hrs by MTT assay relative to control; format: functional; conditions: read-out: GI; summary of the method: as §1
[15] = Cytotoxicity against human MIA cells assessed as growth inhibition at 25 uM after 72 hrs by MTT assay relative to control; format: functional; conditions: read-out: GI; summary of the method: as §1
[16] = Cytotoxicity against human SJ-G2 cells assessed as growth inhibition at 25 uM after 72 hrs by MTT assay relative to control; format: functional; conditions: SJ-G2, 72 h, read-out: GI; summary of the method: as §1
[17] = Cytotoxicity against human BE(2)-C cells assessed as growth inhibition at 25 uM after 72 hrs by MTT assay relative to control; format: functional; conditions: read-out: GI; summary of the method: as §1
DU-145 [18] = assay: Cytotoxicity against human DU145 cells assessed as growth inhibition at 25 uM after 72 hrs by MTT assay relative to control; format: functional; conditions: DU-145, 72 h, read-out: GI; summary of the method: as §1
A-431 [19] = assay: Cytotoxicity against human A431 cells assessed as growth inhibition at 25 uM after 72 hrs by MTT assay relative to control; format: functional; conditions: A-431, 72 h, read-out: GI; summary of the method: as §1
[20] = Cytotoxicity against human H460 cells assessed as growth inhibition at 25 uM after 72 hrs by MTT assay relative to control; format: functional; conditions: NCI-H460, 72 h, read-out: GI; summary of the method: as §1
A2780 [21] = assay: Cytotoxicity against human A2780 cells assessed as growth inhibition at 25 uM after 72 hrs by MTT assay relative to control; format: functional; conditions: A2780, 72 h, read-out: GI; summary of the method: as §1
MCF7 [22] = assay: Cytotoxicity against human MCF7 cells assessed as growth inhibition at 25 uM after 72 hrs by MTT assay relative to control; format: functional; conditions: MCF7, 72 h, read-out: GI; summary of the method: as §1
SW480 [23] = assay: Cytotoxicity against human SW480 cells assessed as growth inhibition at 25 uM after 72 hrs by MTT assay relative to control; format: functional; conditions: SW480, 72 h, read-out: GI; summary of the method: as §1
HT-29 [24] = assay: Cytotoxicity against human HT-29 cells assessed as growth inhibition at 25 uM after 72 hrs by MTT assay relative to control; format: functional; conditions: HT-29, 72 h, read-out: GI; summary of the method: as §1

| SMILES | GI50 [1] [µM] | GI50 [2] [µM] | GI50 [3] [µM] | GI50 [4] [µM] | GI50 [5] [µM] | GI50 (DU-145 [6]) [µM] | GI50 [7] [µM] | GI50 (A-431 [8]) [µM] | inhibition of growth at 25 µM [13] [%] | inhibition of growth at 25 µM [14] [%] | inhibition of growth at 25 µM [15] [%] | inhibition of growth at 25 µM [16] [%] | inhibition of growth at 25 µM [17] [%] | inhibition of growth at 25 µM (DU-145 [18]) [%] | inhibition of growth at 25 µM (A-431 [19]) [%] | inhibition of growth at 25 µM [20] [%] | inhibition of growth at 25 µM (A2780 [21]) [%] | inhibition of growth at 25 µM (MCF7 [22]) [%] | inhibition of growth at 25 µM (SW480 [23]) [%] | inhibition of growth at 25 µM (HT-29 [24]) [%] | further results |
| --- | --- | --- | --- | --- | --- | --- | --- | --- | --- | --- | --- | --- | --- | --- | --- | --- | --- | --- | --- | --- | --- |
| O=C(NCc1ccccc1)c1cc(Br)c(Br)[nH]1 | > 50 | 25 | 11 | > 50 | 4.8 | 33 | 35 | 22 | 31 | 61 | 33 | 95 | > 100 | 52 | 56 | 43 | 84 | > 100 | 33 | > 100 | GI50 (A2780 [9]): 14 µM; GI50 (MCF7 [10]): 11 µM; GI50 (SW480 [11]): > 50 µM; GI50 (HT-29 [12]): 4.6 µM |
| Nc1ncc(/C=C/CNC(=O)c2cc(Br)c(Br)[nH]2)[nH]1 [OROIDIN] | > 50 | > 50 | > 50 | > 50 | > 50 | > 50 | > 50 | > 50 | 3 | 15 | 21 | < 0 | 6 | 23 | 6 | 7 | 51 | 27 | 8 | 31 | GI50 (A2780 [9]): 24 µM; GI50 (MCF7 [10]): 42 µM; GI50 (SW480 [11]): > 50 µM; GI50 (HT-29 [12]): > 50 µM |
| O=C(NCCCn1cccn1)c1cc(Br)c(Br)[nH]1 | – | – | – | – | – | – | – | – | < 0 | 6 | 3 | < 0 | 6 | 5 | 3 | 14 | 15 | 12 | < 0 | 4 | – |
| CCc1ccc(CCNC(=O)c2ccc[nH]2)cc1 | – | – | – | – | – | – | – | – | 0 | 8 | 12 | < 0 | < 0 | 1 | 0 | 3 | < 0 | 19 | < 0 | 22 | – |
| COc1ccc(CNC(=O)c2cc(Br)c(Br)[nH]2)cc1 | – | – | – | – | – | – | – | – | < 0 | 23 | 14 | 4 | < 0 | < 0 | 12 | 13 | 48 | 30 | < 0 | 14 | – |
| O=C(NCCc1c[nH]cn1)c1cc(Br)c(Br)[nH]1 | – | – | – | – | – | – | – | – | 5 | 18 | 20 | 11 | 13 | < 0 | 2 | 35 | 37 | 23 | 12 | 11 | – |
